According to ChEMBL document CHEMBL1156763, “1,8-Naphthyridines VIII. Novel 5-aminoimidazo[1,2-a] [1,8]naphthyridine-6-carboxamide and 5-amino[1,2,4]triazolo[4,3-a] [1,8]naphthyridine-6-carboxamide derivatives showing potent analgesic or anti-inflammatory activity, respectively, and completely devoid of acute gastrolesivity” (Eur J Med Chem, 2010):

Columns and labels:
Rattus norvegicus [1] = experiment: Antiinflammatory activity against carrageenan-induced paw edema in Wistar rat assessed as inhibition of hind paw edema at 100 mg/kg, po administered 1 hr prior to carrageenan challenge measured after 3 hrs relative to control; type: functional
In short: (§1)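 Wistar rats of either sex (250–300 g), fasted overnight, gavaged with compound in 0.5% methylcellulose. 1 h later, 0.1 mL 1% carrageenan injected subcutaneously into the plantar hind paw. Paw volume read by plethysmometer right after injection and 3 h later. Control edema set as 100, % inhibition from swelling difference. Groups of 8–10; Student's t-test.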

Mus musculus [2] = experiment: Sedative activity in Swiss mouse assessed as inhibition of spontaneous locomotor activity at 50 mg/kg, po dose measured for every 5 mins up to 90 mins; type: organism-based; design: dose 50 mg/kg, route oral
In short: (§2)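 Overnight-fasted mice given compound (0.5% methylcellulose) or vehicle by oral gavage, then housed singly in an activity cage. Locomotion auto-recorded in 5-min intervals for 90 min; pulses of the final 30 min scored. % inhibition versus controls; runs between 9.00 and 13.00; groups of 8–10; Student's t-test.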

Mus musculus [3] = experiment: Analgesic activity in Swiss mouse assessed as inhibition of acetic acid-induced writhing response at 25 mg/kg, po administered 1 hr before acetic acid challenge measured for 30 mins relative to control; type: functional
In short: (§3)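 Mice of either sex (25–35 g), fasted overnight, dosed by oral gavage with test agent suspended in 0.5% methylcellulose; controls got vehicle alone. Each hind-limb full extension counted as a writhe over 30 min after the noxious agent. % inhibition from treated vs control writhing; groups of 8–10; Student's t-test. Dosing starts at 100 mg/kg, then halved stepwise.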

Mus musculus [4] = experiment: Analgesic activity in Swiss mouse assessed as inhibition of acetic acid-induced writhing response at 100 mg/kg, po administered 1 hr before acetic acid challenge measured for 30 mins relative to control; type: functional; in short: as §3
Mus musculus [5] = experiment: Sedative activity in Swiss mouse assessed as inhibition of spontaneous locomotor activity at 100 mg/kg, po dose measured for every 5 mins up to 90 mins; type: organism-based; design: dose 100 mg/kg, route oral; in short: as §2
Mus musculus [6] = experiment: Analgesic activity in Swiss mouse assessed as inhibition of acetic acid-induced writhing response at 12.5 mg/kg, po administered 1 hr before acetic acid challenge measured for 30 mins relative to control; type: functional; in short: as §3
Rattus norvegicus [7] = experiment: Acute gastrolesivity in Wistar rat assessed as appearance of gastric damage at 200 mg/kg, po after 5 hrs; type: toxicity, organism-based, Stomach; design: dose 200 mg/kg, route oral; settings: in vivo
In short: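 Wistar rats (250–300 g), either sex, fasted overnight; compound suspended in 0.5% methylcellulose, single oral gavage at 200 mg kg^-1 (1 mL 100 g^-1). Stomachs excised 5 h later, fixed in 2% formalin, opened along greater curvature, examined by stereomicroscope by blinded observer. Reported as number of animals with gastric damage over treated animals (eight per group).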

Mus musculus [8] = experiment: Analgesic activity in Swiss mouse assessed as inhibition of acetic acid-induced writhing response at 50 mg/kg, po administered 1 hr before acetic acid challenge measured for 30 mins relative to control; type: functional; in short: as §3
Rattus norvegicus [9] = experiment: Antiinflammatory activity against carrageenan-induced paw edema in Wistar rat assessed as inhibition of hind paw edema at 50 mg/kg, po administered 1 hr prior to carrageenan challenge measured after 3 hrs relative to control; type: functional; in short: as §1
Rattus norvegicus [10] = experiment: Antiinflammatory activity against carrageenan-induced paw edema in Wistar rat assessed as inhibition of hind paw edema at 25 mg/kg, po administered 1 hr prior to carrageenan challenge measured after 3 hrs relative to control; type: functional; in short: as §1
Rattus norvegicus [11] = experiment: Antiinflammatory activity against carrageenan-induced paw edema in Wistar rat assessed as inhibition of hind paw edema at 12.5 mg/kg, po administered 1 hr prior to carrageenan challenge measured after 3 hrs relative to control; type: functional; in short: as §1
Rattus norvegicus [12] = experiment: Antiinflammatory activity against carrageenan-induced paw edema in Wistar rat assessed as inhibition of hind paw edema at 6.25 mg/kg, po administered 1 hr prior to carrageenan challenge measured after 3 hrs relative to control; type: functional; in short: as §1
Mus musculus [13] = experiment: Analgesic activity in Swiss mouse assessed as inhibition of acetic acid-induced writhing response at 6.25 mg/kg, po administered 1 hr before acetic acid challenge measured for 30 mins relative to control; type: functional; in short: as §3

Row | SMILES | inhibition in vivo at 100 mg/kg (Rattus norvegicus [1]) [%] | inhibition at 50 mg/kg (Mus musculus [2]) [%] | inhibition in vivo at 25 mg/kg (Mus musculus [3]) [%] | inhibition in vivo at 100 mg/kg (Mus musculus [4]) [%] | inhibition at 100 mg/kg (Mus musculus [5]) [%] | inhibition in vivo at 12.5 mg/kg (Mus musculus [6]) [%] | Activity (Rattus norvegicus [7]) | inhibition in vivo at 50 mg/kg (Mus musculus [8]) [%] | inhibition in vivo at 50 mg/kg (Rattus norvegicus [9]) [%] | inhibition in vivo at 25 mg/kg (Rattus norvegicus [10]) [%] | inhibition in vivo at 12.5 mg/kg (Rattus norvegicus [11]) [%] | inhibition in vivo at 6.25 mg/kg (Rattus norvegicus [12]) [%] | inhibition in vivo at 6.25 mg/kg (Mus musculus [13]) [%]
1 | CCN(CC)C(=O)c1c(N2CCN(C)CC2)c2cccnc2n2ccnc12 | 0 | 41 | 56 | 80 | 77 | 32 | Non-toxic | 74 |  |  |  |  | 
2 | CCN(C)C(=O)c1c(NC(C)C)c2cccnc2n2c(C(C)C)nnc12 | 46 |  |  | 82 | 96 |  | Non-toxic | 0 | 0 |  |  |  | 
3 | CCN(CC)C(=O)c1c(N2CCN(Cc3ccccc3)CC2)c2cccnc2n2ccnc12 | 26 |  |  | 46 | 42 |  | Non-toxic | 0 | 10 |  |  |  | 
4 | C=CCNc1c(C(=O)N(CC)CC)c2nnc(C(C)C)n2c2ncccc12 | 60 |  |  | 79 | 64 |  | Non-toxic | 28 | 49 | 52 | 32 | 25 | 
5 | CCCN(C)c1c(C(=O)N(CC)CC)c2nnc(C(C)C)n2c2ncccc12 | 71 |  |  | 71 | 62 |  | Non-toxic | 37 | 55 | 42 | 44 | 23 | 
6 | CCc1nnc2c(C(=O)N(CC)CC)c(N(C)CC(C)C)c3cccnc3n12 | 39 |  |  | 92 | 60 |  | Non-toxic | 26 | 42 | 28 | 8 |  | 
7 | CCN(CC)C(=O)c1c(N2CCN(c3ccccc3OC)CC2)c2cccnc2n2ccnc12 | 16 |  |  | 63 | 86 |  | Non-toxic | 0 |  |  |  |  | 
8 | CCC(CC)Nc1c(C(=O)N(CC)CC)c2nnc(C(C)C)n2c2ncccc12 | 50 | 84 | 58 | 91 |  | 49 | Non-toxic | 75 | 47 | 47 | 45 | 11 | 36
9 | CCN(CC)C(=O)c1c(N(C)CC)c2cccnc2n2c(C(C)C)nnc12 | 71 | 22 | 17 | 81 |  |  | Non-toxic | 59 | 67 | 65 | 51 | 42 | 
10 | CC(C)CNc1c(C(=O)N2CCN(C)CC2)c2nnc(C(C)C)n2c2ncccc12 | 0 |  |  | 48 | 0 |  | Non-toxic | 29 |  |  |  |  | 
11 | CCN(CC)C(=O)c1c(N2CCN(C)CC2)c2cccnc2n2c(C)cnc12 | 0 | 20 | 83 | 85 | 80 | 21 | Non-toxic | 86 |  |  |  |  | 
12 | CCN(CC)C(=O)c1c(NCC(C)C)c2cccnc2n2c(C)cnc12 | 0 |  |  | 0 |  |  |  |  |  |  |  |  | 
